Results reported in ChEMBL document CHEMBL4145650, “Napabucasin and Related Heterocycle-Fused Naphthoquinones as STAT3 Inhibitors with Antiproliferative Activity against Cancer Cells” (J Nat Prod, 2018).
Calls of active or inactive are those of the source. No cut-off for these calls is given here.

Tests used:
[1] = test system: K562; assay: Antiproliferative activity against human K562 cells measured after 48 hrs by MTT assay; format: functional, cell-based; conditions: K562, 48 h
Outline: (§1)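 Cells kept in 10% FBS medium with penicillin/streptomycin/L-glutamine at 37 °C, 5% CO2 (MDA-MB-231 in DMEM, K562 in RPMI 1640). Viability read by MTT reduction to formazan after 48 h of exposure. IC50 obtained by nonlinear regression against vehicle control, given as mean ±SD of three independent experiments (n = 2 where footnoted).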

[2] = test system: MDA-MB-231; assay: Antiproliferative activity against human MDA-MB-231 cells measured after 48 hrs by MTT assay; format: functional, cell-based; conditions: MDA-MB-231, 48 h; outline: as §1
[3] = test system: MDA-MB-231; assay: Induction of apoptosis in human MDA-MB-231 cells assessed as viable cells at 10 umol/L measured after 6 hrs by annexin-V-FITC/7-AAD staining based flow cytometric analysis (reference value: 97 to 98%); format: functional; conditions: MDA-MB-231, 6 h, read-out: Activity
[4] = test system: MDA-MB-231; assay: Cell cycle arrest in human MDA-MB-231 cells assessed as accumulation at G1 phase at 3 uM measured after 24 hrs by propidium iodide staining based flow cytometry (reference value: 62%); format: functional
[5] = test system: MDA-MB-231; assay: Cell cycle arrest in human MDA-MB-231 cells assessed as accumulation at sub-G0 phase at 10 uM measured after 24 hrs by propidium iodide staining based flow cytometry (reference value: 3%); format: functional
[6] = test system: MDA-MB-231; assay: Cell cycle arrest in human MDA-MB-231 cells assessed as accumulation at G2 phase at 10 uM measured after 24 hrs by propidium iodide staining based flow cytometry (reference value: 23%); format: functional
[7] = test system: MDA-MB-231; assay: Cell cycle arrest in human MDA-MB-231 cells assessed as accumulation at S phase at 1 uM measured after 24 hrs by propidium iodide staining based flow cytometry (reference value: 12%); format: functional
[8] = test system: MDA-MB-231; assay: Induction of apoptosis in human MDA-MB-231 cells assessed as early apoptotic cells at 10 umol/L measured after 24 hrs by annexin-V-FITC/7-AAD staining based flow cytometric analysis relative to control; format: functional
[9] = test system: MDA-MB-231; assay: Induction of apoptosis in human MDA-MB-231 cells assessed as viable cells at 10 umol/L measured after 4 hrs by annexin-V-FITC/7-AAD staining based flow cytometric analysis (reference value: 97 to 98%); format: functional; conditions: MDA-MB-231, 4 h, read-out: Activity
[10] = test system: MDA-MB-231; assay: Cell cycle arrest in human MDA-MB-231 cells assessed as accumulation at sub-G0 phase at 1 uM measured after 24 hrs by propidium iodide staining based flow cytometry (reference value: 3%); format: functional
[11] = test system: MDA-MB-231; assay: Cell cycle arrest in human MDA-MB-231 cells assessed as accumulation at G2 phase at 3 uM measured after 24 hrs by propidium iodide staining based flow cytometry (reference value: 23%); format: functional
[12] = test system: MDA-MB-231; assay: Cell cycle arrest in human MDA-MB-231 cells assessed as accumulation at G1 phase at 1 uM measured after 24 hrs by propidium iodide staining based flow cytometry (reference value: 62%); format: functional
[13] = test system: MDA-MB-231; assay: Cell cycle arrest in human MDA-MB-231 cells assessed as accumulation at G2 phase at 1 uM measured after 24 hrs by propidium iodide staining based flow cytometry (reference value: 23%); format: functional
[14] = molecular target: T1, Signal transducer and activator of transcription 3 (Homo sapiens, UniProt P40763); assay: Binding affinity to STAT3 in human MDA-MB-231 cells at 100 uM measured after 1 hr by DARTS-Western blot analysis; format: cell-based
Outline: (§2)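 A nondenaturing lysate of MDA-MB-231 cells (M-PER with protease and phosphatase inhibitors) was incubated with compound at 100 μmol/L or DMSO for 1 h at room temperature in the dark. TNC buffer pH 8.0 was added, then thermolysin (1:3000 of protein) for 30 min at room temperature; undigested controls were kept. Run on SDS-PAGE with 10 μg protein per lane, then Western blot with anti-STAT3.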

[15] = test system: MDA-MB-231; assay: Cell cycle arrest in human MDA-MB-231 cells assessed as accumulation at S phase at 3 uM measured after 24 hrs by propidium iodide staining based flow cytometry (reference value: 12%); format: functional
[16] = test system: K562; assay: Induction of superoxide generation in human K562 cells at 5 umol/L measured after 24 hrs in presence of NQO1 inhibitor dicoumarol by DHE staining based flow cytometry; format: functional, cell-based
Outline: (§3)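 Cells were treated with compound at 5 μmol/L or DMSO for 24 h, with or without dicoumarol preincubation (5 μmol/L, 30 min), then stained with DHE for 30 min. 2-OH-DHE fluorescence was read by flow cytometry and expressed relative to vehicle control. At least three independent measurements.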

[17] = molecular target: T1, Signal transducer and activator of transcription 3; assay: Binding affinity to STAT3 in human MDA-MB-231 cells at 100 uM treated for 1 hr followed by thermolysin addition measured after 30 mins by DARTS-Western blot analysis; format: cell-based; outline: as §2
[18] = test system: MDA-MB-231; assay: Induction of apoptosis in human MDA-MB-231 cells assessed as late apoptotic cells at 10 umol/L measured after 24 hrs by annexin-V-FITC/7-AAD staining based flow cytometric analysis relative to control; format: functional
[19] = test system: MDA-MB-231; assay: Cell cycle arrest in human MDA-MB-231 cells assessed as accumulation at G2 phase at 30 uM measured after 24 hrs by propidium iodide staining based flow cytometry (reference value: 23%); format: functional
[20] = test system: MDA-MB-231; assay: Induction of apoptosis in human MDA-MB-231 cells assessed as viable cells at 10 umol/L measured after 8 hrs by annexin-V-FITC/7-AAD staining based flow cytometric analysis (reference value: 97 to 98%); format: functional; conditions: MDA-MB-231, 8 h, read-out: Activity
[21] = test system: MDA-MB-231; assay: Cell cycle arrest in human MDA-MB-231 cells assessed as accumulation at S phase at 10 uM measured after 24 hrs by propidium iodide staining based flow cytometry (reference value: 12%); format: functional
[22] = test system: MDA-MB-231; assay: Induction of superoxide generation in human MDA-MB-231 cells at 5 umol/L measured after 24 hrs in presence of NQO1 inhibitor dicoumarol by DHE staining based flow cytometry; format: functional, cell-based; outline: as §3
[23] = test system: MDA-MB-231; assay: Cell cycle arrest in human MDA-MB-231 cells assessed as accumulation at G1 phase at 30 uM measured after 24 hrs by propidium iodide staining based flow cytometry (reference value: 62%); format: functional
[24] = test system: MDA-MB-231; assay: Effect on total STAT3 level in human MDA-MB-231 cells at 0.1 to 30 umol/L after 4 hrs by HTRF assay; format: cell-based; conditions: mda-mb-231, 4 h
Outline: (§4)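 MDA-MB-231 cells (10^5/well) were left to adhere overnight, serum-starved for 4 h in DMEM, then treated with 0.1–30 μmol/L compound (0.5% final DMSO) for 4 h at 37 °C. Lysates were incubated 24 h at room temperature with Eu-cryptate/d2 antibody pairs for phospho-STAT3 (Y705) or total STAT3. The 665/620 nm HTRF ratio was taken and phospho/total normalized. EC50 was obtained by nonlinear regression.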

[25] = test system: MDA-MB-231; assay: Induction of apoptosis in human MDA-MB-231 cells assessed as viable cells at 10 umol/L measured after 24 hrs by annexin-V-FITC/7-AAD staining based flow cytometric analysis (reference value: 97 to 98%); format: functional; conditions: MDA-MB-231, 24 h, read-out: Activity
[26] = test system: MDA-MB-231; assay: Cell cycle arrest in human MDA-MB-231 cells assessed as accumulation at sub-G0 phase at 3 uM measured after 24 hrs by propidium iodide staining based flow cytometry (reference value: 3%); format: functional
[27] = molecular target: T1, Signal transducer and activator of transcription 3; assay: Inhibition of STAT3 phosphorylation at Y705 in human MDA-MB-231 cells assessed as reduction in ratio of phosphorylated STAT3 to total STAT3 level after 4 hrs by HTRF assay; format: cell-based; outline: as §4
[28] = test system: MDA-MB-231; assay: Cell cycle arrest in human MDA-MB-231 cells assessed as accumulation at sub-G0 phase at 30 uM measured after 24 hrs by propidium iodide staining based flow cytometry (reference value: 3%); format: functional
[29] = test system: MDA-MB-231; assay: Induction of apoptosis in human MDA-MB-231 cells assessed as viable cells at 10 umol/L measured after 2 hrs by annexin-V-FITC/7-AAD staining based flow cytometric analysis (reference value: 97 to 98%); format: functional; conditions: MDA-MB-231, 2 h, read-out: Activity
[30] = test system: MDA-MB-231; assay: Cell cycle arrest in human MDA-MB-231 cells assessed as accumulation at G1 phase at 10 uM measured after 24 hrs by propidium iodide staining based flow cytometry (reference value: 62%); format: functional
[31] = test system: MDA-MB-231; assay: Induction of superoxide generation in human MDA-MB-231 cells at 5 umol/L measured after 24 hrs by DHE staining based flow cytometry; format: functional, cell-based; outline: as §3
[32] = test system: MDA-MB-231; assay: Cell cycle arrest in human MDA-MB-231 cells assessed as accumulation at S phase at 30 uM measured after 24 hrs by propidium iodide staining based flow cytometry (reference value: 12%); format: functional
[33] = molecular target: T1, Signal transducer and activator of transcription 3; assay: Inhibition of STAT3 phosphorylation at Y705 in human MDA-MB-231 cells after 4 hrs by HTRF assay; format: cell-based; outline: as §4

T1 sequence (P40763 whole entry): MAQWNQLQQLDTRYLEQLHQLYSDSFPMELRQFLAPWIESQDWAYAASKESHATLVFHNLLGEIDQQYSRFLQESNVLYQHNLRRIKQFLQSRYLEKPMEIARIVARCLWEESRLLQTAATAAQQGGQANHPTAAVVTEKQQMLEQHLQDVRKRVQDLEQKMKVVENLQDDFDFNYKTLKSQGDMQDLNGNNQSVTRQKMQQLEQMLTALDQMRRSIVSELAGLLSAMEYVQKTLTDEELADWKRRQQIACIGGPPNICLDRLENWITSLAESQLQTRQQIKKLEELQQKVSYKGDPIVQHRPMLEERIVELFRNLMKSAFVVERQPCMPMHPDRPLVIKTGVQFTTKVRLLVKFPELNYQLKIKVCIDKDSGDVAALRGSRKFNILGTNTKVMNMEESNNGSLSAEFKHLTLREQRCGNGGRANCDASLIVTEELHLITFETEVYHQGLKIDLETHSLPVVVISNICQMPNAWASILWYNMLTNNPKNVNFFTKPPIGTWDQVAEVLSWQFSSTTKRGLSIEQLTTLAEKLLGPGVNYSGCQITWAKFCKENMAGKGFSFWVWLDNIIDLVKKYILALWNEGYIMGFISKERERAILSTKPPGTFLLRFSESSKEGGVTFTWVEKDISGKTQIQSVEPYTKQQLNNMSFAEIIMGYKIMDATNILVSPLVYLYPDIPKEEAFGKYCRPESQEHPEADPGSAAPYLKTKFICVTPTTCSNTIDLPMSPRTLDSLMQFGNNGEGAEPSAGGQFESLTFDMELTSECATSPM

## CC1(C)CCC2=C(O1)C(=O)c1ccccc1C2=O [ALPHA-LAPACHONE]
[1]
  IC50: > 10 µM
[2]
  IC50: > 10 µM

## CC(=O)c1cc2c(o1)C(=O)c1ccccc1C2=O [NAPABUCASIN]
[3]
  viability at 10 µM: 96%
[1]
  IC50: 1 µM
[4]
  Activity: 56%
[5]
  Activity: 4%
[6]
  Activity: 26%
[7]
  Activity: 13%
[8]
  Activity: 20%
[9]
  viability at 10 µM: 97%
[10]
  Activity: 5%
[11]
  Activity: 25%
[12]
  Activity: 60%
[13]
  Activity: 22%
[14]
  Activity: inactive
[15]
  Activity: 15%
[16]
  Activity: inactive
[17]
  Activity: Active
[18]
  Activity: 19%
[19]
  Activity: 26%
[20]
  viability at 10 µM: 94%
[2]
  IC50: 2.1 µM
[21]
  Activity: 14%
[22]
  Activity: Active
[23]
  Activity: 56%
[24]
  Activity: Non-Toxic
[25]
  viability at 10 µM: 62%
[26]
  Activity: 5%
[27]
  EC50: 1900 nM
[28]
  Activity: 3%
[29]
  viability at 10 µM: 97%
[30]
  Activity: 56%
[31]
  Activity: Active
[32]
  Activity: 15%
[33]
  EC50: 2000 nM

## O=C1c2ccccc2C(=O)c2occc21
[1]
  IC50: 5.2 µM
[2]
  IC50: > 10 µM
